In ChEMBL document CHEMBL1777764, “Synthesis and evaluation of 1-(1H-indol-3-yl)ethanamine derivatives as new antibacterial agents” (Bioorg Med Chem, 2011):

How the values were obtained:
[1] = system: Staphylococcus aureus; test: Antibacterial activity against Staphylococcus aureus ATCC 25923 after 18 hrs by broth microdilution method; type: functional; settings: ATCC 25923, 18 h
How it was run: (§1)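 MIC by broth microdilution per ISO 20776-1:2006 and CLSI M07-A8. Inoculum 10^6 cfu/ml in Mueller-Hinton broth with compound serially diluted, final concentrations 2 to 128 ug/ml, duplicate rows, no-drug growth control. Incubation 18 h at 37 °C. MIC taken as lowest concentration giving complete inhibition of visible growth. Each compound tested at least twice.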

[2] = system: Staphylococcus aureus; test: Antibacterial activity against Staphylococcus aureus ATCC 29213 after 18 hrs by broth microdilution method; type: functional; settings: ATCC 29213, 18 h; how it was run: as §1
[3] = system: Staphylococcus aureus; test: Antibacterial activity against Staphylococcus aureus ATCC 9144 after 18 hrs by broth microdilution method; type: functional; settings: ATCC 9144, 18 h; how it was run: as §1
[4] = system: Staphylococcus aureus; test: Antibacterial activity against Staphylococcus aureus ATCC 6538 after 18 hrs by broth microdilution method; type: functional; settings: ATCC 6538, 18 h; how it was run: as §1
[5] = system: Staphylococcus aureus; test: Antibacterial activity against Staphylococcus aureus CIP 65.6 after 18 hrs by broth microdilution method; type: functional; settings: CIP 65.6, 18 h; how it was run: as §1
[6] = system: Staphylococcus aureus; test: Antibacterial activity against Staphylococcus aureus CIP 103428 after 18 hrs by broth microdilution method; type: functional; settings: CIP 103428, 18 h; how it was run: as §1
[7] = system: Staphylococcus aureus; test: Antibacterial activity against methicillin-resistant Staphylococcus aureus CIP 65.25 after 18 hrs by broth microdilution method; type: functional; settings: CIP 65.25, 18 h
How it was run: (§2)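 Broth microdilution following ISO 20776-1:2006 and CLSI M07-A8, in Mueller-Hinton broth. Inoculum was 10^6 cfu/ml, with compound serial dilutions spanning 2 to 128 ug/ml and a compound-free growth control well. Plates were incubated 18 h at 37 °C. MIC was the lowest concentration giving complete inhibition of visible growth. Each compound was tested at least twice.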

[8] = system: Staphylococcus aureus; test: Antibacterial activity against methicillin-resistant Staphylococcus aureus ATCC 33592 after 18 hrs by broth microdilution method; type: functional; settings: ATCC 33592, 18 h; how it was run: as §2
[9] = system: Staphylococcus aureus; test: Antibacterial activity against vancomycin intermediate Staphylococcus aureus […] after 18 hrs by broth microdilution method; type: functional; how it was run: as §2
[10] = system: Staphylococcus epidermidis; test: Antibacterial activity against Staphylococcus epidermidis ATCC 12228 after 18 hrs by broth microdilution method; type: functional; settings: ATCC 12228, 18 h; how it was run: as §1
[11] = system: Staphylococcus epidermidis; test: Antibacterial activity against Staphylococcus epidermidis CIP 81.55 after 18 hrs by broth microdilution method; type: functional; settings: CIP 81.55, 18 h; how it was run: as §1
[12] = system: Staphylococcus epidermidis; test: Antibacterial activity against Staphylococcus epidermidis CIP 103627 after 18 hrs by broth microdilution method; type: functional; settings: CIP 103627, 18 h; how it was run: as §1
[13] = system: Streptococcus pneumoniae; test: Antibacterial activity against Streptococcus pneumoniae ATCC 49619 after 18 hrs by broth microdilution method; type: functional; settings: ATCC 49619, 18 h
How it was run: (§3)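 MIC by broth microdilution per ISO 20776-1:2006 and CLSI M07-A8. Inoculum 10^6 cfu/ml in Mueller-Hinton broth […]. Compound serially diluted, final 2 to 128 ug/ml, duplicate rows, no-drug growth control. Read after 18 h at 37 °C as lowest concentration fully inhibiting visible growth. At least two experiments.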

[14] = system: Streptococcus pneumoniae; test: Antibacterial activity against Streptococcus pneumoniae ATCC 6303 after 18 hrs by broth microdilution method; type: functional; settings: ATCC 6303, 18 h; how it was run: as §3
[15] = system: Streptococcus agalactiae; test: Antibacterial activity against Streptococcus agalactiae ATCC 12400 after 18 hrs by broth microdilution method; type: functional; settings: ATCC 12400, 18 h; how it was run: as §2
[16] = system: Streptococcus pyogenes; test: Antibacterial activity against Streptococcus pyogenes CIP 104226 after 18 hrs by broth microdilution method; type: functional; settings: CIP 104226, 18 h; how it was run: as §2
[17] = system: Streptococcus mitis; test: Antibacterial activity against Streptococcus mitis CIP 103335 after 18 hrs by broth microdilution method; type: functional; settings: CIP 103335, 18 h
How it was run: as §2, with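 “broth […].” for “broth.”, “read after” for “incubated”, “with no” for “giving complete inhibition of”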

[18] = system: Enterococcus faecium; test: Antibacterial activity against Enterococcus faecium CIP 54.32 after 18 hrs by broth microdilution method; type: functional; settings: CIP 54.32, 18 h; how it was run: as §2
[19] = system: Enterococcus faecalis; test: Antibacterial activity against Enterococcus faecalis ATCC 29212 after 18 hrs by broth microdilution method; type: functional; settings: ATCC 29212, 18 h; how it was run: as §2
[20] = system: Escherichia coli; test: Antibacterial activity against Escherichia coli ATCC 25922 after 18 hrs by broth microdilution method; type: functional; settings: ATCC 25922, 18 h; how it was run: as §2
[21] = system: Haemophilus influenzae; test: Antibacterial activity against Haemophilus influenzae ATCC 49766 after 18 hrs by broth microdilution method; type: functional; settings: ATCC 49766, 18 h
How it was run: as §2, with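 “broth […].” for “broth.”, “read after” for “incubated”, “with no” for “giving complete inhibition of”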

[22] = system: KB; test: Cytotoxicity against human KB cells at 10 uM; type: cell-based
[23] = system: HCT-116; test: Cytotoxicity against human HCT116 cells at 10 uM; type: cell-based; settings: hct-116, 10 µM
[24] = system: MRC5; test: Cytotoxicity against human MRC5 cells at 10 uM; type: cell-based; settings: mrc5, 10 µM
[25] = system: KB; test: Cytotoxicity against human KB cells at 1 uM; type: cell-based
[26] = system: HCT-116; test: Cytotoxicity against human HCT116 cells at 1 uM; type: cell-based; settings: hct-116, 1 µM
[27] = system: MRC5; test: Cytotoxicity against human MRC5 cells at 1 uM; type: cell-based; settings: mrc5, 1 µM
[28] = system: Klebsiella pneumoniae; test: microbe, parasite or virus in culture; settings: ATCC 35657, 18 h
[29] = system: Enterobacter cloacae; test: microbe, parasite or virus in culture; settings: ATCC 13047, 18 h
[30] = system: Serratia marcescens; test: microbe, parasite or virus in culture; settings: CIP 103551, 18 h
[31] = system: Pseudomonas aeruginosa; test: microbe, parasite or virus in culture; settings: CIP 5933, 18 h
[32] = system: Acinetobacter baumannii; test: microbe, parasite or virus in culture; settings: ATCC 19606 = CIP 70.34 = JCM 6841, 18 h

SMILES | MIC [1] [µg/mL] | MIC [2] [µg/mL] | MIC [3] [µg/mL] | MIC [4] [µg/mL] | MIC [5] [µg/mL] | MIC [6] [µg/mL] | MIC [7] [µg/mL] | MIC [8] [µg/mL] | MIC [9] [µg/mL] | MIC [10] [µg/mL] | MIC [11] [µg/mL] | MIC [12] [µg/mL] | MIC [13] [µg/mL] | MIC [14] [µg/mL] | MIC [15] [µg/mL] | MIC [16] [µg/mL] | MIC [17] [µg/mL] | MIC [18] [µg/mL] | MIC [19] [µg/mL] | MIC [20] [µg/mL] | also measured
Cl.Cl.NCC(NO)c1c[nH]c2cc(F)ccc12 (stereo unspecified) | 16 | 16 | 16 | 16 | 16 | 16 | 16 | 16 | 16 | 16 | 16 | 16 | 64 | 64 | 64 | 64 | 64 | 128 | 128 | 64 | MIC [21]: > 128 µg/mL; Activity [22]: Non-toxic; Activity [23]: Non-toxic; Activity [24]: Non-toxic; Activity [25]: Non-toxic; Activity [26]: Non-toxic; Activity [27]: Non-toxic; MIC [28]: 64 µg/mL; MIC [29]: 64 µg/mL; MIC [30]: 64 µg/mL; MIC [31]: 64 µg/mL; MIC [32]: 64 µg/mL
Cl.Cl.Cl.NCC(NO)c1c[nH]c2ccc(Cl)cc12 (stereo unspecified) | 16 | 16 | 16 | 16 | 16 | 16 | 16 | 16 | 16 | 16 | 16 | 16 | 64 | 64 | 128 | 128 | 128 | > 128 | > 128 | 64 | MIC [21]: 128 µg/mL; Activity [22]: Non-toxic; Activity [23]: Non-toxic; Activity [24]: Non-toxic; Activity [25]: Non-toxic; Activity [26]: Non-toxic; Activity [27]: Non-toxic; MIC [28]: 128 µg/mL; MIC [29]: 128 µg/mL; MIC [30]: 128 µg/mL; MIC [31]: 128 µg/mL; MIC [32]: 128 µg/mL
Cl.Cl.NCC(NO)c1c[nH]c2ccc(I)cc12 (stereo unspecified) | 16 | 16 | 16 | 16 | 16 | 16 | 32 | 32 | 16 | 16 | 16 | 16 | 64 | 64 | 128 | 128 | 128 | 128 | 128 | 32 | MIC [21]: 64 µg/mL; Activity [22]: Non-toxic; Activity [23]: Non-toxic; Activity [24]: Non-toxic; Activity [25]: Non-toxic; Activity [26]: Non-toxic; Activity [27]: Non-toxic; MIC [28]: 64 µg/mL; MIC [29]: 64 µg/mL; MIC [30]: 64 µg/mL; MIC [31]: 64 µg/mL; MIC [32]: 64 µg/mL
